ChEMBL document CHEMBL4689842, “EUbOPEN Chemogenomics Library wave 1” (2021)

Assays:
Assay type in all cases: toxicity, cell-based
HEK-293T [1] = experiment: Multiplex assay against HEK293T; conditions: human;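 for Population Tubulin-Different-Phenotype (%): share of the cells with healthy nuclei that show this phenotype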
Procedure, shortened: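 Per cents of healthy-nucleus cells form the tubulin, mitochondrial-mass and membrane-permeability phenotype values. Live cells were stained at seeding with Hoechst33342, BioTracker Green Microtubule Cytoskeleton Dye, MitoTracker Red and Annexin V Alexa Fluor 680. After compound addition they were imaged on a CQ1 microscope at 37°C and 5% CO2, and CellPathfinder machine-learning gating split them into Hoechst high-intensity objects or normal cells, normal cells into healthy, pyknosed or fragmented nuclei, and pyknosed cells into mitotic or apoptotic.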

HEK-293T [2] = experiment: Incucyte cell viability with HEK293T; conditions: human, 10 µM, compound concentration 10 uM; note: filed as whole numbers so only -1 and 0 and 1 occur
Fibroblast = experiment: Incucyte cell viability with human fibroblast; conditions: 10 µM, compound concentration 10 uM; note: filed as whole numbers so only -1 and 0 and 1 occur
[3] = 12 h, 1 µM, compound concentration 1 uM, replicate 1
[4] = 12 h, 1 µM, compound concentration 1 uM, replicate 2
[5] = 12 h, 10 µM, compound concentration 10 uM, replicate 1
[6] = 12 h, 10 µM, compound concentration 10 uM, replicate 2
[7] = 24 h, 1 µM, compound concentration 1 uM, replicate 1
[8] = 24 h, 1 µM, compound concentration 1 uM, replicate 2
[9] = 24 h, 10 µM, compound concentration 10 uM, replicate 1
[10] = 24 h, 10 µM, compound concentration 10 uM, replicate 2
[11] = 6 h, replicate number 1, timepoint 6 hours
[12] = 12 h, replicate number 1, timepoint 12 hours
[13] = 18 h, replicate number 1, timepoint 18 hours
[14] = 24 h, replicate number 1, timepoint 24 hours

## COc1cc2c(Nc3ccc(NC(=O)c4ccccc4)cc3)ncnc2cc1OCCCN1CCOCC1
HEK-293T [1]; [3]
  Population Apoptotic (%): 25%
  Population Fragmented Nuclei (%): 13%
  Population Healthy Nuclei (%): 42%
  Population Hoechst High Intensity Objects (%): 18%
  Population Membrane Permeable-Phenotype (%): 29%
  Population Mitochondria Different-Phenotype (%): 17%
  Population Mitotic Cells (%): 74%
  Population Normal (%): 81%
  Population Pyknosed Nuclei (%): 43%
  Population Tubulin-Different-Phenotype (%): 81%
  Total Cell Count: 532
HEK-293T [1]; [4]
  Population Apoptotic (%): 26%
  Population Fragmented Nuclei (%): 3%
  Population Healthy Nuclei (%): 84%
  Population Hoechst High Intensity Objects (%): 6%
  Population Membrane Permeable-Phenotype (%): 15%
  Population Mitochondria Different-Phenotype (%): 39%
  Population Mitotic Cells (%): 73%
  Population Normal (%): 93%
  Population Pyknosed Nuclei (%): 12%
  Population Tubulin-Different-Phenotype (%): 96%
  Total Cell Count: 927
HEK-293T [1]; [5]
  Population Apoptotic (%): 17%
  Population Fragmented Nuclei (%): 17%
  Population Healthy Nuclei (%): 59%
  Population Hoechst High Intensity Objects (%): 11%
  Population Membrane Permeable-Phenotype (%): 3%
  Population Mitochondria Different-Phenotype (%): 9%
  Population Mitotic Cells (%): 82%
  Population Normal (%): 88%
  Population Pyknosed Nuclei (%): 22%
  Population Tubulin-Different-Phenotype (%): 9%
  Total Cell Count: 626
HEK-293T [1]; [6]
  Population Apoptotic (%): 6%
  Population Fragmented Nuclei (%): 3%
  Population Healthy Nuclei (%): 89%
  Population Hoechst High Intensity Objects (%): 2%
  Population Membrane Permeable-Phenotype (%): 2%
  Population Mitochondria Different-Phenotype (%): 12%
  Population Mitotic Cells (%): 93%
  Population Normal (%): 97%
  Population Pyknosed Nuclei (%): 6%
  Population Tubulin-Different-Phenotype (%): 13%
  Total Cell Count: 1320
HEK-293T [1]; [7]
  Population Apoptotic (%): 29%
  Population Fragmented Nuclei (%): 14%
  Population Healthy Nuclei (%): 58%
  Population Hoechst High Intensity Objects (%): 21%
  Population Membrane Permeable-Phenotype (%): 20%
  Population Mitochondria Different-Phenotype (%): 22%
  Population Mitotic Cells (%): 70%
  Population Normal (%): 78%
  Population Pyknosed Nuclei (%): 26%
  Population Tubulin-Different-Phenotype (%): 89%
  Total Cell Count: 523
HEK-293T [1]; [8]
  Population Apoptotic (%): 2%
  Population Fragmented Nuclei (%): 5%
  Population Healthy Nuclei (%): 87%
  Population Hoechst High Intensity Objects (%): 6%
  Population Membrane Permeable-Phenotype (%): 22%
  Population Mitochondria Different-Phenotype (%): 25%
  Population Mitotic Cells (%): 97%
  Population Normal (%): 93%
  Population Pyknosed Nuclei (%): 7%
  Population Tubulin-Different-Phenotype (%): 97%
  Total Cell Count: 1034
HEK-293T [1]; [9]
  Population Apoptotic (%): 9%
  Population Fragmented Nuclei (%): 12%
  Population Healthy Nuclei (%): 75%
  Population Hoechst High Intensity Objects (%): 9%
  Population Membrane Permeable-Phenotype (%): 11%
  Population Mitochondria Different-Phenotype (%): 5%
  Population Mitotic Cells (%): 90%
  Population Normal (%): 90%
  Population Pyknosed Nuclei (%): 11%
  Population Tubulin-Different-Phenotype (%): 13%
  Total Cell Count: 622
HEK-293T [1]; [10]
  Population Apoptotic (%): 4%
  Population Fragmented Nuclei (%): 14%
  Population Healthy Nuclei (%): 79%
  Population Hoechst High Intensity Objects (%): 4%
  Population Membrane Permeable-Phenotype (%): 5%
  Population Mitochondria Different-Phenotype (%): 3%
  Population Mitotic Cells (%): 95%
  Population Normal (%): 95%
  Population Pyknosed Nuclei (%): 5%
  Population Tubulin-Different-Phenotype (%): 15%
  Total Cell Count: 1748
HEK-293T [2]; [11]
  Growth Rate: 0
HEK-293T [2]; [12]
  Growth Rate: 0
HEK-293T [2]; [13]
  Growth Rate: 0
HEK-293T [2]; [14]
  Growth Rate: 0
Fibroblast; 0 h, replicate number 2, timepoint 0 hours
  Growth Rate: 1
Fibroblast; [11]
  Growth Rate: 0
Fibroblast; [12]
  Growth Rate: 0
Fibroblast; [13]
  Growth Rate: 0
Fibroblast; [14]
  Growth Rate: 0
